High-throughput results as filed in PubChem.
SMARCA2 activ: activators of SMARCA2 function; MG213 cells, MMTV-luciferase reporter, dexamethasone, overnight; activation, % at 9.1 µM; actives 1% (n = 370,000); in the data active = activation above about 7.8%;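 note: 0% = vehicle wells and 100% = reference activator wells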
ARFGAP1 inhibitor: rat ARFGAP1 inhibition; Arfgap1-stimulated ARF1 GTP hydrolysis, GDP FP detection; AID 651572; inhibition, % at 16.5 µM; Q62848; actives 0.26% (n = 360,000);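 active = inhibition above a per-plate limit, mean inhibition of low control wells plus 3 SD, cut at about 25% in these data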;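 note: 0% = DMSO wells with enzyme and 100% = wells lacking Arfgap1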
Target sequence (Q62848 1-136 limits assumed): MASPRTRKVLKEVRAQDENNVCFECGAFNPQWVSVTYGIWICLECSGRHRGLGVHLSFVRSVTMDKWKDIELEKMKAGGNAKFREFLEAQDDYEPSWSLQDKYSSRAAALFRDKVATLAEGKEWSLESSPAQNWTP
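Material: rat Arfgap1 GAP domain (His6, aa 1-136), purified enzyme. Also added: human ARF1(Δ1-17)-GTP substrate. Compound dosing: 16.5 µM single point, 1.26% DMSO. Timing: enzyme reaction 120 min at 25 °C after 20 min preincubation. Signal: GDP detection by fluorescence polarization. Read-out basis: percent inhibition of GAP-stimulated GDP formation, scaled between DMSO and no-Arfgap1 medians.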
ASAP1 GAP inh: blocks human ASAP1-stimulated Arf1 GTP hydrolysis | GDP FP detection | inhibition, % at 16.5 µM | actives 0.19% (n = 360,000); in the data active = inhibition above about 25%;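 note: 0% = vehicle with enzyme and substrate and 100% = no enzyme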
Target sequence (Q9ULH1 325-724 limits assumed): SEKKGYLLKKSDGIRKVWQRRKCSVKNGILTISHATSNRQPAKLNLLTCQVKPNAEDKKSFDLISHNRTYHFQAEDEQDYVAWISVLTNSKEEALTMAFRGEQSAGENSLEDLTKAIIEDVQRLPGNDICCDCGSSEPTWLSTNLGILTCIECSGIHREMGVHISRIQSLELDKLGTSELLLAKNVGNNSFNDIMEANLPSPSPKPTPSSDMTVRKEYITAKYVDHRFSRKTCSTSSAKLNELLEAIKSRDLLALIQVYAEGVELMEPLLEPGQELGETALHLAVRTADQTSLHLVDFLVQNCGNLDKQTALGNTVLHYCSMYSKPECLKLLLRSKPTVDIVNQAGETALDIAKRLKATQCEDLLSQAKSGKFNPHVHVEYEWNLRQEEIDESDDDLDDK
esBAF inh: SWI/SNF esBAF complex inhibition | mouse ES cells, Bmi1-luciferase knock-in reporter, 24 h; 100% = twice the neutral-well signal | reporter increase, % at 12.5 µM | actives 2% (n = 350,000) | AID 602393; in the data active = activation above about 40%; inconclusive = no clear call, values can overlap the other calls;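 note: 0% = median of the plate's neutral control wells and 100% = double that signal; a rise in the Bmi1 reporter signal indicates esBAF inhibition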
SMARCA2 conf: confirmation of SMARCA2 (BRM) function activators | shares compounds with SMARCA2 activ | MG213 cells, MMTV-luciferase with dexamethasone, luminescence, overnight; MG213 cells expressing E1A, Rb sequestered; DMSO wells 0%, reference activator 100% | activation, % at 9.1 µM | actives 30% (n = 3,500) | AID 652260;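 active = activation above its plate's cutoff, the mean activation of tested wells plus 3 SD, cut at about 7.9% in these data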
GAL4-VP16 Luc: GAL4-VP16 reporter activation counter-screen | HEK293 GAL4-VP16 pG5luc reporter, luciferase luminescence; scaled: DMSO wells 0%, SAHA wells 100% | shares compounds with SMARCA2 activ | activation, % at 9.1 µM | actives 41% (n = 3,500) | AID 686939;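 active = activation above the solvent-only control well mean plus 3 SD, averaged across control plates, cut at about 5.2% in these data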
* marks the source's active call; other numbers are inactive results; ? = inconclusive; / = no result shown. In the library only some 2.6% were active in any assay of this set; here they are far more common.

SMILES	SMARCA2 activ	ARFGAP1 inhibitor	ASAP1 GAP inh	esBAF inh	SMARCA2 conf	GAL4-VP16 Luc
C[C@@H]1CN([C@@H](C)CO)C(=O)c2cc(C3=CCCCC3)cnc2O[C@H]1CN(C)C(=O)Nc1ccc(F)cc1	/	/	/	11	/	/
O=C(CSc1ncn[nH]1)c1ccc2c(c1)OCO2	8.6*	-5	-12	5	1	1
Cc1ccccc1Oc1cc(-n2ncc(Cl)c(Cl)c2=O)ncn1	11*	1	-9	/	-15	2
C[C@@H]1CN([C@H](C)CO)C(=O)c2cc(C3=CCCC3)cnc2O[C@@H]1CN(C)C(=O)C1CCC1	/	/	/	-2	/	/
O=C(OCc1cccc(F)c1)c1ccc2c(c1)-c1ccccc1C2=O	0	-1	-4	-1	/	/
O=S(=O)(N[C@H]1CC[C@@H](CCn2cc(-c3ccc(F)cc3)nn2)O[C@H]1CO)c1ccccc1F	/	/	/	2	/	/
COc1ccc(CNC(=O)c2ccc(C(C)C)cc2)cc1	11*	7	8	/	7	17*
COc1ccccc1CN(C)C(=O)c1ccc(S(=O)(=O)NCc2ccco2)cc1	11*	3	0	-1	1	3
COC(=O)Nc1ccc(OCc2ccccc2)cc1	14*	-5	-10	?	18*	5
Cc1noc(C)c1NC(=O)Nc1ccc2c(c1)C(=O)N([C@H](C)CO)C[C@@H](C)[C@@H](CN(C)C(=O)Nc1ccc3c(c1)OCO3)O2	/	/	/	6	/	/
Cc1noc(C)c1NC(=O)Nc1ccc2c(c1)C(=O)N([C@H](C)CO)C[C@H](C)[C@H](CN(C)Cc1ccncc1)OCCCC[C@H](C)O2	/	/	/	0	/	/
O=C(C[C@@H]1CC[C@H](NC(=O)Nc2ccc3c(c2)OCO3)[C@@H](CO)O1)NCc1ccc2c(c1)OCO2	/	/	/	1	/	/
COc1ccc(NC(=O)n2nc(OC(=O)c3cccs3)cc2N)cc1	9.1*	10	5	?	3	2
O=C(N[C@@H]1CC[C@@H](CCNS(=O)(=O)c2ccc(F)cc2)O[C@H]1CO)C1CCCC1	/	/	/	-3	/	/
Cc1ccc(O)c(NC(=O)c2cc(-c3ccc(F)cc3)on2)c1	2	4	9	29	/	/
CC(=Nc1ccccc1)C1=C(O)CSC1=O	8.6*	-1	-7	46*	2	4
C[C@H]1CN([C@@H](C)CO)C(=O)c2cccc(NC(=O)C3CCCCC3)c2O[C@@H]1CN(C)S(=O)(=O)c1ccc(F)cc1	/	/	/	2	/	/
CN(C)C(=O)C[C@@H]1CC[C@H](NS(=O)(=O)c2ccccc2)[C@@H](CO)O1	/	/	/	0	/	/
CCN(CC)CCNC(=O)C(Cl)=C1C(Cl)=C(Cl)C(Cl)=C1Cl	10*	-2	-5	-5	21*	2
Cc1cc(C(=O)NCc2ccccc2Br)no1	9.4*	1	1	8	1	1
COc1cccc(-c2cnc3c(NC=O)cc(-c4ccc(O)c(OC)c4)cn23)c1	4	3	14	-3	/	/
COc1ccc(/C=C/c2ccncc2)c2ccccc12	/	/	/	-5	/	/
O=C(CSc1nnc(NC2CC2)s1)c1ccc[nH]1	12*	-1	7	/	10*	7.3*
CCN(CC)CCn1c2ccccc2c2cnc(N)c(C#N)c21	47*	-2	-10	/	71*	-2
Cc1ccc(NC(=S)NC2CC3CCCC(C2)N3Cc2ccco2)cc1 (stereo not drawn)	10*	15	3	7	-2	2
SMILES	SMARCA2 activ	ARFGAP1 inhibitor	ASAP1 GAP inh	esBAF inh	SMARCA2 conf	GAL4-VP16 Luc
COc1ccc(-n2nc3cc(C)c(NC(C)=O)cc3n2)cc1	8.1*	-2	3	-49	5	8.9*
O=C(c1cc(COc2ccc(F)cc2Cl)on1)N1CCCCCCC1	-2	9	3	25	/	/
CNC(=O)C[C@@H]1CC[C@H]2[C@H](COc3ccc(NC(=O)c4ccc5c(c4)OCO5)cc3C(=O)N2C)O1	/	/	/	3	/	/
F[B-](F)(F)COCc1ccccc1C#Cc1ccccc1	18*	-2	3	/	17*	3
COC(=O)c1ccc2c(c1)C(C)(C)C(/C=C/c1ccc(O)cc1)=[N+]2C	14*	-10	3	/	-16	-2
Cc1cccc(-n2ncc3c(N4CCCC4)ncnc32)c1	7	2	7	-38	/	/
CC(=O)NCCC(=O)Nc1nc2ccc(Oc3ccccc3)cc2s1	11*	8	-4	22	4	8.7*
COc1ccc(NC(=O)Nc2ccc3c(c2)C(=O)N([C@@H](C)CO)C[C@H](C)[C@@H](CN(C)Cc2ccc(-c4ccccc4)cc2)O3)cc1	/	/	/	2	/	/
CC(C)n1cnc2cc(NC(=O)c3ccco3)ccc21	9.6*	-11	6	17	13*	9.6*
CO[C@@H]1CN(C)C(=O)c2cc(NC(=O)NC3CCCCC3)ccc2OC[C@H](C)NC[C@@H]1C	/	/	/	-8	/	/
COCC1CCCN(C(=O)c2ccc3oc(CCCc4ccccc4)nc3c2)C1 (stereo not drawn)	0	11	9	16	/	/
C[C@@H](NC(=O)C[C@@H]1C=C[C@H](NC(=O)Cc2ccccn2)[C@@H](CO)O1)c1ccccc1	/	/	/	1	/	/
COc1ccc(CCNC(=O)C2CCC(=O)N(CCc3ccc(OC)cc3)C2)cc1 (stereo not drawn)	-3	2	-6	7	/	/
COc1cccc(-c2noc(-c3cccs3)n2)c1	9.5*	-3	2	12	8.0*	13*
COCC(=O)Nc1ccc2c(c1)[C@H]1C[C@@H](CC(=O)NC3CCCC3)O[C@@H](CO)[C@H]1O2	/	/	/	3	/	/
C[C@@H]1CN([C@H](C)CO)C(=O)c2cccc(NC(=O)c3nc4ccccc4s3)c2O[C@@H]1CN(C)S(=O)(=O)c1cn(C)cn1	/	/	/	-1	/	/
COc1cc(/C=N/NS(=O)(=O)c2ccc(C)cc2)ccc1OCc1ccc(C(=O)O)cc1	9.4*	9	-10	/	19*	14*
CC(=O)N(C)C[C@H]1Oc2ncc(C#Cc3ccc(F)cc3)cc2C(=O)N([C@@H](C)CO)C[C@H]1C	/	/	/	1	/	/
Cc1ccccc1C1c2[nH]c3ccccc3c2CCN1C(=O)c1ccc(=O)n(C)n1 (stereo not drawn)	9.6*	11	0	/	2	1
Nc1nc2n[nH]nc2c(=O)[nH]1	14*	-1	4	103*	22*	2
COc1cccc(C(=O)Nc2ccc3c(c2)OC[C@@H](C)N(CC2CC2)C[C@@H](C)[C@H](OC)CN(C)C3=O)c1	/	/	/	-2	/	/
Cc1ccc(-n2c(C)c(C)c3c(NCCCO)ncnc32)cc1	10*	-5	-5	59*	12*	8.6*
COc1ccc(-c2cc(CNc3nc(NC(C)C)nc4cc(-c5ccccc5)sc34)on2)cc1	12*	14	1	-83	3	4
C[C@@H]1CN([C@H](C)CO)C(=O)c2cc(NS(=O)(=O)c3ccc(Cl)cc3)ccc2O[C@@H]1CN(C)C	/	/	/	-11	/	/
O=C(C[C@H]1CC[C@H](NC(=O)CN2CCOCC2)[C@@H](CO)O1)NCCc1ccncc1	/	/	/	-1	/	/
Cc1ccc(O)c(NC(=O)c2noc(C(C)C)c2[N+](=O)[O-])c1	9.0*	-1	11	/	6	1
COc1ccccc1C(=O)Nc1ccc2c(c1)OC[C@H](C)NC[C@H](C)[C@H](OC)CN(C)C2=O	/	/	/	3	/	/
